According to ChEMBL document CHEMBL4725336, “Anti-cancer potential of (1,2-dihydronaphtho[2,1-b]furan-2-yl)methanone derivatives” (Bioorg Med Chem Lett, 2020):
Calls of active or inactive are those of the source. The rule behind the calls is not given here.

What was measured:
WI-38 [1] = experiment: Induction of apoptosis in human WI-38 cells at 10 to 30 uM measured after 24 hrs by annexinV-FITC/propidium iodide staining based flow cytometry analysis; type: cell-based; conditions: wi-38, 24 h, dose 10-30 µM
How it was run: (§1)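 Cells were treated with 0, 10, 20 and 30 μM for 24 h, then stained with Annexin V-FITC/PI. Apoptotic cells were quantified by flow cytometry from dot plots against untreated cells.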

WI-38 [2] = experiment: Induction of apoptosis in human WI-38 cells assessed as increase in cleaved caspase-3 expression at 10 to 30 uM by Western blot analysis; type: cell-based; conditions: wi-38, 30 µM, dose 10-30 µM
WI-38 [3] = experiment: Induction of ROS generation in human WI-38 cells assessed as increase in fluorescence intensity at 10 to 30 uM after 12 hrs by DCFDA staining based microscopy analysis; type: cell-based; conditions: wi-38, 12 h, dose 10-30 µM
How it was run: (§2)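 Cells were exposed to 0, 10, 20 or 30 μM for 12 h, then stained with DCFDA (100 μM) for 30 min. Green fluorescence was imaged by microscopy and intensity was also read spectrophotometrically. Data are the mean of three experiments ±SD.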

[4] = Selectivity index, ratio of LD50 for human WI-38 cells to LD50 for human MCF7 cells assessed as inhibition of cell proliferation by MTT assay; type: toxicity; conditions: WI-38 cells and MCF7 cells, read-out: Selectivity Index
How it was run: (§3)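 MTT proliferation assay on cells treated with 0–50 μM. LD50 was derived for each cell line, and the selectivity index was calculated as WI-38 LD50 divided by cancer-cell LD50.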

MDA-MB-468 [5] = experiment: Induction of DNA damage in human MDA-MB-468 cells assessed as tail length at 30 uM measured after 24 hrs by comet assay; type: functional
How it was run: (§4)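 Cells given 0, 10, 20 and 30 μM; DNA strand breaks were assessed by single-cell gel electrophoresis (comet assay). Fragmented DNA migrates toward the anode, and tail length was measured against untreated cells.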

MDA-MB-468 [6] = experiment: Induction of apoptosis in human MDA-MB-468 cells assessed as increase in cleaved caspase-3 expression at 10 to 30 uM in presence of pan-caspase inhibitor z-VAD-FMK by Western blot analysis; type: functional, cell-based; conditions: dose microM 10-30
How it was run: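 MDA-MB-468 cells were exposed to the caspase inhibitor Z-VAD-FMK, then treated with 10, 20 or 30 μM. Cleaved caspase-3 was detected by Western blot and quantified.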

MCF7 [7] = experiment: Induction of ROS generation in human MCF7 cells assessed as increase in fluorescence intensity at 10 to 30 uM after 12 hrs in presence of ROS scavenger NAC by DCFDA staining based microscopy analysis; type: functional, cell-based; conditions: dose microM 10-30, time 12.0 hrs
How it was run: (§5)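 Cells were pre-treated with 10 mM N-acetyl cysteine (ROS scavenger), then given 10, 20 or 30 μM for 12 h. They were stained with 100 μM DCFDA for 30 min and read by fluorescence microscopy and spectrophotometric intensity. Three experiments, mean ±SD.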

MCF7 [8] = experiment: Induction of mitochondrial membrane potential loss in human MCF7 cells at 10 to 30 uM by JC-1 staining based analysis; type: functional, cell-based; conditions: dose microM 10-30, TDE = time-dependent effect
How it was run: (§6)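 Cells were given 10, 20 and 30 μM and stained with JC-1. Mitochondrial membrane potential change was read as the shift from red to green fluorescence, i.e. the red/green ratio, across concentration and time.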

MDA-MB-468 [9] = experiment: Induction of apoptosis in human MDA-MB-468 cells assessed as increase in p53 expression at 10 to 30 uM by Western blot analysis; type: functional, cell-based; conditions: dose microM 10-30
How it was run: (§7)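 MDA-MB-468 cells were treated with 10, 20 and 30 μM. Bcl2, Bax, cleaved caspase-3, p53 and pBad were probed by Western blot, and band expression was quantified.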

MDA-MB-468 [10] = experiment: Induction of mitochondrial membrane potential loss in human MDA-MB-468 cells by JC-1 staining based analysis; type: functional, cell-based; conditions: dose microM 10-30; how it was run: as §6
[11] = Selectivity index, ratio of LD50 for human WI-38 cells to LD50 for mouse 4T1 cells assessed as inhibition of cell proliferation by MTT assay
How it was run: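 Selectivity index computed as MTT-derived LD50 in non-cancerous WI-38 lung fibroblasts divided by LD50 in the cancer line (cells exposed to 0-50 μM).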

MDA-MB-468 [12] = experiment: Induction of ROS generation in human MDA-MB-468 cells assessed as increase in fluorescence intensity after 12 hrs by DCFDA staining based microscopy analysis; type: functional, cell-based; conditions: dose microM 10-30, time 12.0 hrs; how it was run: as §2
MDA-MB-468 [13] = experiment: Induction of apoptosis in human MDA-MB-468 cells assessed as decrease in Bcl2 expression at 10 to 30 uM by Western blot analysis; type: functional, cell-based; conditions: dose microM 10-30; how it was run: as §7
4T1 = experiment: Antiproliferative activity against mouse 4T1 cells assessed as inhibition of cell proliferation by MTT assay; type: functional; conditions: read-out: LD50 (the source's name)
How it was run: (§8)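 MTT proliferation assay; cells exposed to compounds across 0-50 μM; LD50 derived from dose-dependent survival. Triple-negative MDA-MB-468, MDA-MB-231 and 4T1, ER+/PR+ MCF-7, and non-cancerous lung fibroblast WI-38 tested.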

MCF7 [14] = experiment: Induction of ROS generation in human MCF7 cells assessed as increase in fluorescence intensity after 12 hrs by DCFDA staining based microscopy analysis; type: functional, cell-based; conditions: dose microM 10-30, time 12.0 hrs; how it was run: as §2
WI-38 [15] = experiment: Induction of mitochondrial membrane potential loss in human WI-38 cells at 10 to 30 uM by JC-1 staining based analysis; type: cell-based; conditions: wi-38, 30 µM, dose 10-30 µM; how it was run: as §6
MDA-MB-468 [16] = experiment: Induction of mitochondrial ROS production in human MDA-MB-468 cells at 10 to 30 uM by MitoSox red dye based spectrofluorimetric analysis; type: functional, cell-based; conditions: dose microM 10-30
How it was run: (§9)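 Cells were treated at 10, 20 and 30 μM and stained with MitoSOX Red. Red fluorescence from oxidized product was imaged and its intensity measured spectroscopically. Mean of three experiments ±SD.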

MCF7 [17] = experiment: Induction of mitochondrial ROS production in human MCF7 cells at 10 to 30 uM by MitoSox red dye based spectrofluorimetric analysis; type: functional, cell-based; conditions: dose microM 10-30; how it was run: as §9
MCF7 [18] = experiment: Induction of mitochondrial membrane potential loss in human MCF7 cells by JC-1 staining based analysis; type: functional, cell-based; conditions: dose microM 10-30; how it was run: as §6
MDA-MB-468 [19] = experiment: Induction of DNA damage in human MDA-MB-468 cells assessed as tail length at 20 uM measured after 24 hrs by comet assay; type: functional; how it was run: as §4
MDA-MB-468 [20] = experiment: Antiproliferative activity against human MDA-MB-468 cells assessed as inhibition of cell proliferation by MTT assay; type: functional; conditions: read-out: LD50 (the source's name); how it was run: as §8
MCF7 [21] = experiment: Induction of apoptosis in human MCF7 cells at 30 uM measured after 24 hrs by annexinV-FITC/propidium iodide staining based flow cytometry analysis relative to control; type: functional; how it was run: as §1
MDA-MB-468 [22] = experiment: Induction of mitochondrial membrane potential loss in human MDA-MB-468 cells at 10 to 30 uM by JC-1 staining based analysis; type: functional, cell-based; conditions: dose microM 10-30, TDE = time-dependent effect; how it was run: as §6
MDA-MB-468 [23] = experiment: Induction of apoptosis in human MDA-MB-468 cells assessed as decrease in pBad expression at 10 to 30 uM by Western blot analysis; type: functional, cell-based; conditions: dose microM 10-30; how it was run: as §7
MDA-MB-468 [24] = experiment: Induction of ROS generation in human MDA-MB-468 cells assessed as increase in fluorescence intensity at 10 to 30 uM after 12 hrs in presence of ROS scavenger NAC by DCFDA staining based microscopy analysis; type: functional, cell-based; conditions: dose microM 10-30, time 12.0 hrs; how it was run: as §5
MDA-MB-468 [25] = experiment: Induction of apoptosis in human MDA-MB-468 cells assessed as activation of caspase-3 cleavage at 10 to 30 uM by Western blot analysis; type: functional, cell-based; conditions: dose microM 10-30; how it was run: as §7
[26] = Selectivity index, ratio of LD50 for human WI-38 cells to LD50 for human MDA-MB-468 cells assessed as inhibition of cell proliferation by MTT assay; type: toxicity; conditions: WI-38 cells and MDA-MB-468 cells, read-out: Selectivity Index; how it was run: as §3
MDA-MB-231 = experiment: Antiproliferative activity against human MDA-MB-231 cells assessed as inhibition of cell proliferation by MTT assay; type: functional; conditions: read-out: LD50 (the source's name); how it was run: as §8
MDA-MB-468 [27] = experiment: Induction of apoptosis in human MDA-MB-468 cells at 30 uM measured after 24 hrs by annexinV-FITC/propidium iodide staining based flow cytometry analysis relative to control; type: functional; how it was run: as §1
[28] = Cytotoxicity against human WI-38 cells assessed as inhibition of cell proliferation by MTT assay; type: cell-based; conditions: read-out: LD50 (the source's name); how it was run: as §8
MCF7 [29] = experiment: Induction of apoptosis in human MCF7 cells measured after 24 hrs by annexinV-FITC/propidium iodide staining based flow cytometry analysis; type: functional, cell-based; conditions: dose microM 10-30, time 24.0 hrs; how it was run: as §1
[30] = Selectivity index, ratio of LD50 for human WI-38 cells to LD50 for human MDA-MB-231 cells assessed as inhibition of cell proliferation by MTT assay; type: toxicity; conditions: WI-38 cells and MDA-MB-231 cells, read-out: Selectivity Index
MCF7 [31] = experiment: Antiproliferative activity against human MCF7 cells assessed as inhibition of cell proliferation by MTT assay; type: functional; conditions: read-out: LD50 (the source's name); how it was run: as §8
MDA-MB-468 [32] = experiment: Induction of apoptosis in human MDA-MB-468 cells assessed as increase in BAX/Bcl2 expression ratio at 10 to 30 uM by Western blot analysis; type: functional, cell-based; conditions: dose microM 10-30; how it was run: as §7
MDA-MB-468 [33] = experiment: Induction of apoptosis in human MDA-MB-468 cells measured after 24 hrs by annexinV-FITC/propidium iodide staining based flow cytometry analysis; type: functional, cell-based; conditions: dose microM 10-30, time 24.0 hrs; how it was run: as §1

## Cc1ccc(C(=O)[C@@H]2Cc3c(ccc4ccccc34)O2)cc1
WI-38 [1]
  Activity: Non-Toxic
WI-38 [2]
  Activity: Non-Toxic
WI-38 [3]
  Activity: Non-Toxic
[4]
  selectivity ratio: 3.41
MDA-MB-468 [5]
  Activity: 63 µm
MDA-MB-468 [6]
  Activity: inactive
MCF7 [7]
  Activity: inactive
MCF7 [8]
  Activity: Tde
MDA-MB-468 [9]
  Activity: Active
MDA-MB-468 [10]
  Activity: Dose-dependent effect
[11]
  Selectivity Index: 2.76
MDA-MB-468 [12]
  Activity: Dose-dependent effect
MDA-MB-468 [13]
  Activity: Active
4T1
  CC50: 21 µM
MCF7 [14]
  Activity: Dose-dependent effect
WI-38 [15]
  Activity: Non-Toxic
MDA-MB-468 [16]
  Activity: Active
MCF7 [17]
  Activity: Active
MCF7 [18]
  Activity: Dose-dependent effect
MDA-MB-468 [19]
  Activity: 32 µm
MDA-MB-468 [20]
  CC50: 15 µM
MCF7 [21]
  Activity: 61%
MDA-MB-468 [22]
  Activity: Tde
MDA-MB-468 [23]
  Activity: Active
MDA-MB-468 [24]
  Activity: inactive
MDA-MB-468 [25]
  Activity: Active
[26]
  selectivity ratio: 3.87
MDA-MB-231
  CC50: 19 µM
MDA-MB-468 [27]
  Activity: 69%
[28]
  CC50: 58 µM
MCF7 [29]
  Activity: Dose-dependent effect
[30]
  selectivity ratio: 3.05
MCF7 [31]
  CC50: 17 µM
MDA-MB-468 [32]
  Activity: Active
MDA-MB-468 [33]
  Activity: Dose-dependent effect
